Screens (PubChem BioAssay)
The list is not random: actives were taken first. Their share in the collection is about 5%.
Beta apoptosis: beta cell apoptosis inhibition; INS-1E cytokine-induced death, ATP luminescence, 48 h; percent of positive-control rescue, neutral wells zero; protection from apoptosis, % (no concentration beside the values); actives 0.8% (n = 300,000);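 active means Every replicate reaches about 75%, or at least half do and their mean reaches it too, limit read from the data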;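 further: 0% = cytokine-treated negative control wells and 100% = positive control rescue; higher means more ATP so stronger rescue from cytokine killing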
Mdm2 MdmX PPI: disrupts the human Mdm2-MdmX interaction; inhibition, % at 8 µM; SaOS-2 split-luciferase Mdm2/MdmX complementation, luminescence; O15151+Q00987; actives 3% (n = 330,000);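 active means inhibition of at least 50% at 8 µM in the primary screen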
T cruzi inh: T. cruzi replication inhibition; T. cruzi beta-gal in NIH3T3, luminescence, 90 h; inhibition, % (no concentration beside the values); actives 1.4% (n = 300,000);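 active means mean inhibition across valid replicates above about 55%, limit read from the data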;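 further: signal also drops with host cell toxicity which is not excluded here; 0% = plate median of DMSO wells and 100% = zero luminescence signal; higher percent means less beta-gal luminescence so fewer parasites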
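System – NIH/3T3 host cells with β-galactosidase reporter T. cruzi · Doses – single 50 nL compound addition per well in DMSO · Reagent – 5000 T. cruzi trypomastigotes/well · Medium – Low-serum DMEM with 2% FBS · Timing – ≥90 h infection period, 3 h prior cell attachment · Evaluation – parasite load inhibition, % · Technique – GalScreen luminescence, 60 min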
UPR CHOP act: activators of apoptotic arm of unfolded protein response (CHOP). actives 0.34% (n = 330,000). activation, % at 10 µM. CHO-CHOP luciferase reporter, UPR activation, luminescence; percent of tunicamycin response over DMSO baseline;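 active means at 10 µM dose, activation of 40% or more, normalized to positive control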;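 further: 100% = tunicamycin at 10 µg/mL and 0% = DMSO alone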
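System: CHO CHOP reporter cells. Amount: 500 cells per well. Buffer or medium: F12 medium, 10% FBS. Compound dosing: one dose, 10 µM in 0.5% DMSO. Incubation: 6 h compound exposure at 37 °C after overnight seeding. Technique: Steady-Glo luciferase luminescence. Benchmarks: tunicamycin and DMSO controls.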
UPR XBP1 act: activators of adaptive arm of unfolded protein response (XBP1) | actives 0.33% (n = 330,000) | CHO-XBP1 luciferase reporter, IRE1-XBP1 UPR activation, luminescence; percent of tunicamycin response, DMSO as zero | AID 463104 | activation, % at 20 µM;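 active means versus positive control, 20 µM dose yields 30% or more activation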;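 further: 100% = tunicamycin at 10 µg/mL and 0% = DMSO only wells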
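Assay system: CHO-XBP1 luciferase reporter cells; Schedule: 6 h treatment, 37 °C; Detection: glow luminescence from Steady-Glo reagent; Benchmarks: high control tunicamycin 10 µg/mL final, low control DMSO vehicle only.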
CSC inhib: cancer stem cell inhibition. actives 1.1% (n = 300,000). cancer stem cell-like cells viability, luminescence. inhibition, % at 7.5 µM. AID 2717; in the data active means inhibition above about 75%; tested in HMLE shEcad cells
UPR CHOP confirm: apoptotic UPR (CHOP) activation, confirmed. shares compounds with UPR CHOP act. activation, % at 10 µM. actives 64% (n = 1,000). AID 463112. CHO-CHOP cells, CHOP-luciferase reporter luminescence; percent of tunicamycin response, DMSO as zero; in the data active means activation above about 33%;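 further: 0% = DMSO wells and 100% = tunicamycin 10 µg/mL wells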
Active calls of the source: *; . = no result shown.

SMILES | Beta apoptosis | Mdm2 MdmX PPI | T cruzi inh | UPR CHOP act | UPR XBP1 act | CSC inhib | UPR CHOP confirm
CC1=C(C(=O)OCc2ccc3c(c2)OCO3)C(c2ccccc2OCc2ccccc2)NC(=O)N1 (stereo not drawn) | -1 | 33 | 42 | 0 | -3 | 19 | .
CCNc1ccccc1CP(=O)(c1ccccc1)c1ccccc1O (stereo not drawn) | 4 | 13 | 2 | 186* | -1 | -1 | 37*
CCOc1ccc(NC(=O)CSc2nnc(NC(=O)C3CC3)s2)cc1 | 5 | 13 | 9 | 0 | 7 | -8 | .
Cc1ccc(-c2nn(-c3ccccc3)cc2C=C2C(=O)CC(C)(C)CC2=O)cc1 | -1 | 2 | 12 | 48* | 13 | 0 | 206*
CCCCOC(=O)Nc1nnc(Cc2ccc(Cl)cc2)s1 | -3 | 6 | 19 | -1 | -1 | 2 | .
O=C(CCC(=O)Nc1ccc(Cl)cc1Cl)N/N=C/c1ccc([N+](=O)[O-])o1 | 107* | 8 | 60* | 193* | 8 | -9 | 107*
CCCCOc1ccccc1C(=O)N(Cc1ccc(C)o1)C1CCS(=O)(=O)C1 (stereo not drawn) | -7 | 11 | -1 | -2 | -2 | -6 | .
O=C(Nn1c(-c2ccc(Br)cc2)nc2ccccc2c1=O)c1cccnc1 | -6 | -15 | -7 | -1 | -4 | -4 | .
C/C(CCc1oc2c(Br)cc(Br)cc2c1-c1ccc(C)o1)=N\O | -4 | 14 | 45 | 89* | 7 | 45 | -2
CCOc1cc(/C=N\NC(=O)c2ccc(NC(=O)CC)cc2)ccc1OC(=O)c1ccccc1 | . | 19 | 11 | 57* | 26 | 30 | 4
CCn1c(CSc2nc3ccccc3s2)nnc1SCC(=O)c1ccc(O)c(O)c1 | . | 34 | -22 | 47* | 12 | . | 0
COc1ccc(OC)c(N=Cc2c(O)c3ccccc3oc2=O)c1 | 0 | 21 | -9 | 134* | 219* | -13 | 114*
S=C(Nc1ccccc1)c1ccccn1 | 11 | -29 | . | 117* | 29 | -5 | 149*
CCOC(=O)c1ccc(NC2=CC(=O)C(=O)c3ccccc32)cc1 | 40 | 34 | 47 | 65* | 9 | -7 | 9
CC1(C)CC(=O)C(=Cc2cn(-c3ccccc3)nc2-c2ccccc2)C(=O)C1 | 1 | 19 | -27 | 89* | 16 | 41 | 184*
CCCS(=O)(=O)c1c(S(=O)(=O)CCC)c2c(N)cccn2c1C(=O)c1ccc(OC)cc1 | -2 | -19 | 10 | 55* | -4 | 6 | 0
CN(c1ccccc1)c1nc(N)c([N+](=O)[O-])c(Nc2ccccc2F)n1 | -8 | 14 | 37 | 2 | 0 | 16 | .
CC(NC(=O)/C(C#N)=C/c1ccco1)c1ccccc1 (stereo not drawn) | -7 | -21 | -3 | 0 | 3 | -1 | .
COC(=O)CSC1=C(C#N)C(=O)NC(c2ccccc2)S1 (stereo not drawn) | -13 | 21 | -5 | 88* | -3 | -13 | 29
CCCN(CCC)S(=O)(=O)c1cc(Br)cc2c1N(C(=O)CC)CC2 | -4 | 20 | 49 | -1 | -2 | 8 | .
C/C(N)=C(/C#N)C(=O)CSc1nc2cc(Cl)ccc2c(=O)n1-c1ccc(C)cc1 | 17 | 10 | 18 | 4 | -1 | . | .
Cc1ccc(Nc2cc(C)nn2-c2nc(C)cc(C)n2)cc1 | 55 | 32 | 37 | 79* | 30* | 16 | 6
CCc1nc2c(cnn2-c2ccc(Cl)cc2)c(=O)n1-c1ccc(OC)cc1 | 9 | 19 | 34 | 1 | 5 | -12 | .
Cc1ccc(SC(=O)c2c(C)noc2-c2cc(C)on2)cc1 | -33 | 12 | -2 | 57* | -4 | 81* | 18
CCOc1cc(/C=C2/C(=O)ON=C2C)ccc1OCc1ccccc1F | 6 | 24 | 0 | 112* | 16 | -31 | 68*
O=C(Nc1ccc(Cc2ccncc2)cc1)c1ccc(S(=O)(=O)N2CCCC2)cc1 | . | 1 | 37 | -1 | 0 | . | .
CCc1ccccc1N(CC(=O)NCc1ccco1)C(=O)CCC(=O)Nc1nccs1 | 4 | -4 | -4 | 5 | 2 | -8 | .
